Source: ChEMBL document CHEMBL1926565, “Synthesis, antiproliferative activities and telomerase inhibition evaluation of novel asymmetrical 1,2-disubstituted amidoanthraquinone derivatives” (Eur J Med Chem, 2012)
Calls of active or inactive are those of the source. The calls are words filed in the database; no cut-off is given here.

Experiments:
PC-3 = test: Cytotoxicity against human PC3 cells after 48 hrs by SRB assay; type: functional, cell-based; conditions: PC-3, 48 h
Method in brief: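 PC-3 cells grown in RPMI1640 with 10% FBS at 37 °C, 5% CO₂. Seeded in medium with 5% FBS; after 24 h, one plate fixed with 10% TCA as T₀. Compound or 0.1% DMSO vehicle added for 48 h, then TCA fixation and 0.4% SRB in 1% acetic acid. Dye solubilized in 10 mM Trizma base, absorbance read at 515 nm. IC50 is the concentration giving 50% reduction of the protein gain in controls.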

[1] = biological target: Telomerase reverse transcriptase (Homo sapiens) (UniProt O14746); test: Inhibition of telomerase activity in human H1299 cell free extract at 10 uM by modified TRAP assay
Telomerase reverse transcriptase (Homo sapiens), sequence (O14746 whole entry): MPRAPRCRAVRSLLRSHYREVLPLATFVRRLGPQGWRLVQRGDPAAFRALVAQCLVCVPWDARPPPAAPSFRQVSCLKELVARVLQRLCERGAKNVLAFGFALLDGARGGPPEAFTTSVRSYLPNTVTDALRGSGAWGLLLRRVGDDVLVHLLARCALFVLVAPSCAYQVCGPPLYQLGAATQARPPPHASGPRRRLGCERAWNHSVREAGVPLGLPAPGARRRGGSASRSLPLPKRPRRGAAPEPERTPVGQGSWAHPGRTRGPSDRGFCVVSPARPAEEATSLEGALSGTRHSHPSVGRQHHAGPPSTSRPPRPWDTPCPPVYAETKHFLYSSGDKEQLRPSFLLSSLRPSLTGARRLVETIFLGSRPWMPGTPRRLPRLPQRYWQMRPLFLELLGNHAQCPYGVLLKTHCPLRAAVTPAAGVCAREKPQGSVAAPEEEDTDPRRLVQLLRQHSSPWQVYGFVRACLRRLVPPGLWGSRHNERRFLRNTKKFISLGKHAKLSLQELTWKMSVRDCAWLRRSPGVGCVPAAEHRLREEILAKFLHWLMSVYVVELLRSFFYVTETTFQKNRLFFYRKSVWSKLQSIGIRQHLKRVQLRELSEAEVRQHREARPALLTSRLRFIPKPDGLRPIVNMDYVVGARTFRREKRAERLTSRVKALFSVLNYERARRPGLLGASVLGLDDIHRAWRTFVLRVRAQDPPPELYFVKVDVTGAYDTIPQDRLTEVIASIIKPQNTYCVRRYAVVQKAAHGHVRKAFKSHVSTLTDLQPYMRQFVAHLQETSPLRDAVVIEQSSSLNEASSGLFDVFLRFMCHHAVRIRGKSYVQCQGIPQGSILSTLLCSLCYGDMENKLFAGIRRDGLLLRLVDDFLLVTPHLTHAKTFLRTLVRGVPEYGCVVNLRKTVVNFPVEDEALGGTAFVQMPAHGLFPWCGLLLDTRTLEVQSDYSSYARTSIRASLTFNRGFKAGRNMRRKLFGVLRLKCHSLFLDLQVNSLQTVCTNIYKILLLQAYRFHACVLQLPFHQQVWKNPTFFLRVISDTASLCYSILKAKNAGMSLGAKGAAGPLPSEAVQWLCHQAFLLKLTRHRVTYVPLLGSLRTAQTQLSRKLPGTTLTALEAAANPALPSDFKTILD
Method in brief: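 TRAP assay using total cell lysate from H1299 lung cancer cells as the telomerase source, with protein measured against BSA standards. Compounds tested at 10 µM. Controls were lysate without inhibitor (positive) and RNase A-treated extract without inhibitor (negative).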

[2] = Growth of human H1299 cells at 100 uM 48 hrs by MTT assay; conditions: NCI-H1299, 48 h
[3] = Growth of human H1299 cells at 1 uM after 48 hrs by MTT assay; conditions: NCI-H1299, 48 h
[4] = Growth of human H1299 cells at 10 uM after 48 hrs by MTT assay; conditions: NCI-H1299, 48 h
[5] = biological target: Telomerase reverse transcriptase (Homo sapiens) (UniProt O14746); test: Residual activity of human TERT in H1299 cells at 1 uM after 24 hrs by SEAP reporter gene assay
[6] = biological target: Telomerase reverse transcriptase (Homo sapiens) (UniProt O14746); test: Residual activity of human TERT in H1299 cells at 10 uM after 24 hrs by SEAP reporter gene assay
[7] = biological target: Telomerase reverse transcriptase (Homo sapiens) (UniProt O14746); test: Residual activity of human TERT in H1299 cells at 100 uM after 24 hrs by SEAP reporter gene assay

| inhibition [1] | residual activity [5] [%] | residual activity [6] [%] | residual activity [7] [%] | Compound | IC50 (PC-3) [µM] | growth, % of control at 100 µM [2] [%] | growth, % of control at 1 µM [3] [%] | growth, % of control at 10 µM [4] [%] |
| --- | --- | --- | --- | --- | --- | --- | --- | --- |
| inactive | 113 | 92 | 15 | O=C(CCl)Nc1ccc2c(c1NC(=O)CCCl)C(=O)c1ccccc1C2=O | 1.23 | 19 | 103 | 79 |
| inactive | 108 | 97 | 30 | O=C(CCl)Nc1ccc2c(c1NC(=O)CCCCl)C(=O)c1ccccc1C2=O | 1.12 | 62 | 100 | 116 |
| inactive | 96 | 94 | 15 | O=C(CCCl)Nc1ccc2c(c1NC(=O)CCCl)C(=O)c1ccccc1C2=O | > 20 | 5 | 101 | 83 |
| inactive | 93 | 8 | 1 | O=C(CCl)Nc1ccc2c(c1NC(=O)Cc1ccc(F)cc1)C(=O)c1ccccc1C2=O | > 20 | 6 | 88 | 7 |

The remaining lines, values behind:

| Compound | inhibition [1] | residual activity [5] [%] | residual activity [6] [%] | residual activity [7] [%] | IC50 (PC-3) [µM] | growth, % of control at 100 µM [2] [%] | growth, % of control at 1 µM [3] [%] | growth, % of control at 10 µM [4] [%] |
| --- | --- | --- | --- | --- | --- | --- | --- | --- |
| Cc1ccc(C(=O)Nc2c(NC(=O)CN3CCN(CCO)CC3)ccc3c2C(=O)c2ccccc2C3=O)cc1 | inactive | 76 | 8 | 0 | 2.07 | 0 | 71 | 44 |
| O=C(CCl)Nc1ccc2c(c1NC(=O)c1ccccc1C(F)(F)F)C(=O)c1ccccc1C2=O | inactive | 93 | 4 | 2 | 3.42 | 0 | 93 | 3 |
| O=C(CCl)Nc1ccc2c(c1NC(=O)c1cccc(F)c1)C(=O)c1ccccc1C2=O | inactive | 26 | 1 | 0 | 3.48 | 1 | 18 | 8 |
| O=C(CCl)Nc1ccc2c(c1NC(=O)c1ccc(F)cc1)C(=O)c1ccccc1C2=O | inactive | 11 | 2 | 0 | 3.14 | 0 | 10 | 4 |
| Cc1ccc(C(=O)Nc2c(NC(=O)CN(C)C)ccc3c2C(=O)c2ccccc2C3=O)cc1 | inactive | 99 | 78 | 9 | 3.92 | 0 | 106 | 88 |
| O=C(CCl)Nc1ccc2c(c1NC(=O)c1cccc(Cl)c1)C(=O)c1ccccc1C2=O | inactive | 80 | 6 | 3 | 3.51 | 0 | 89 | 5 |
